From PubChem BioAssay
In the library only some 3.7% were active in any assay of this set; here they are far more common.
GASC-1 inh = inhibitors of human GASC-1 (JMJD2C) demethylase | 330,000 tested, 0.069% active | AID 2099 | GST-JMJD2C(1-420) H3K9me3 demethylation, DELFIA europium | inhibition, % at 2.35 µM;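 active = more than half of a compound's replicate wells show inhibition beyond 50%, single wells judged on their own value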;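 note: signal counts dimethyl H3K9 product captured on neutravidin plate; 0% = median of DMSO wells and 100% = 0.3 times that DMSO median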
Target sequence (Q9H3R0 1-420 limits assumed): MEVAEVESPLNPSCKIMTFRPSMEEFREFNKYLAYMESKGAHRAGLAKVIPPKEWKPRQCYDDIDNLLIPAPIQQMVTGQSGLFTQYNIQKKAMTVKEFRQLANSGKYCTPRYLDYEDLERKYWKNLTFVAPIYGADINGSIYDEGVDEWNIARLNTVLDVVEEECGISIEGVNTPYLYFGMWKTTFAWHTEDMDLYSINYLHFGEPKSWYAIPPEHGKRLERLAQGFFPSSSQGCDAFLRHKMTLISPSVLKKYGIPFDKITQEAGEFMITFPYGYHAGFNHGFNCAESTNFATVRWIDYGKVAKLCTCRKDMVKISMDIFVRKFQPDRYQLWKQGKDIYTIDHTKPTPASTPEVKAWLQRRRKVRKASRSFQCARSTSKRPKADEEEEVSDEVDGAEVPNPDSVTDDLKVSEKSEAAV
SR-BI HDL uptake = mouse SR-BI HDL lipid transfer inhibition; 320,000 tested, 0.96% active; ldlA[mSR-BI] CHO cells, DiI-HDL uptake fluorescence, 3 h; AID 488896; inhibition, % at 12.5 µM;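 active = mean replicate inhibition of at least 70% and a set share of replicates each scoring 70 or more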;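 note: 0% = median of neutral control wells and 100% = median of positive control wells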
GAA850 FXN act = activators of GAA850 frataxin (FXN) promoter | HEK293 lucGAA850 FXN promoter luciferase reporter, 24 h; percent of 10 µM SAHA response | activation, % at 6 µM | 360,000 tested, 0.56% active | AID 540364;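 active = activation above the average of all compounds screened plus 3 SD, cutoff fixed separately per campaign, cut at about 7.5% in these data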;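 note: 0% = DMSO wells and 100% = 10 µM SAHA wells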
SR-BI DiI-HDL act = SR-BI HDL lipid transfer activation; CHO ldlA[mSR-BI] cells, DiI-HDL uptake fluorescence, 3 h; 100 = double the neutral-control signal; activation, % at 12.5 µM; 320,000 tested, 0.096% active;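 active = mean replicate activation of at least 60% and every replicate at or above 60%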;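 note: 0% = median plate neutral-control signal and 100% = twice that signal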
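System: CHO ldlA[mSR-BI] cells / Medium: HEPES-buffered (25 mM, pH 7.4) F12 plus 0.5% BSA / Probe or stimulus: labelled HDL, 10 µg/mL / Doses: single compound concentration, delivered by pin transfer / Schedule: 3 h, 37 °C / Measured by: DiI fluorescence, bottom read / Measure: cell-associated DiI fluorescence as measure of HDL uptake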
AHR act = human AHR activation. P35869. AHR-responsive luciferase reporter cells, luminescence. activation, % at 5 µM. 320,000 tested, 2.5% active. AID 2796; in the data active = activation above about 47%;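 note: 0% = vehicle wells and 100% = reference agonist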
Starred values were filed as active, the others as inactive.

What do the screens show for `CCOc1ccccc1CN1CCN(Cc2c[nH]c3ccccc23)CC1CCO` (configuration not stated)?
GASC-1 inh: -2; SR-BI HDL uptake: -11; GAA850 FXN act: -2; SR-BI DiI-HDL act: 11

How did COc1ccc(C#Cc2c(-c3ccccc3)n(C)c3ccccc23)cc1 do in these assays?
SR-BI HDL uptake: 66; GAA850 FXN act: 0; SR-BI DiI-HDL act: -66; AHR act: 36

What do the screens show for `COc1cc(OC)cc(C(=O)Nc2nc(CC(=O)NCc3ccc(F)cc3)cs2)c1`?
GASC-1 inh: 69; SR-BI HDL uptake: 53; GAA850 FXN act: -3; SR-BI DiI-HDL act: -53; AHR act: 18

How did NC(c1csc(Nc2ccccn2)n1)c1ccccc1Cl (configuration not stated) do in these assays?
GAA850 FXN act: 1

Results for Cc1[nH][nH]c(=O)c1C(c1c(C)[nH][nH]c1=O)c1cn(Cc2cccc3ccccc23)c2ccccc12 ?
GASC-1 inh: 68*; SR-BI HDL uptake: 11; GAA850 FXN act: 0; SR-BI DiI-HDL act: -11; AHR act: 19

What do the screens show for `C=CCNC(=S)N/N=C/c1ccc(-c2ccc(Cl)cc2Cl)o1`?
GASC-1 inh: 1; SR-BI HDL uptake: 71*; GAA850 FXN act: 0; SR-BI DiI-HDL act: -71; AHR act: 61*

Results for CC1(C)O[C@@H]2[C@H](O1)[C@@H](CO)O[C@H]2n1cnc2c(=O)[nH]cnc21 ?
GASC-1 inh: 2; SR-BI HDL uptake: -3; GAA850 FXN act: 0; SR-BI DiI-HDL act: 5; AHR act: 1

What do the screens show for `Cn1ncc2c(N3CCC(Cc4ccccc4)CC3)ncnc21`?
GASC-1 inh: 199; SR-BI HDL uptake: -16; GAA850 FXN act: 3; SR-BI DiI-HDL act: 16; AHR act: 73*

How did Cc1cc(-c2ccc(Br)cc2)n[nH]1 do in these assays?
GASC-1 inh: 19; SR-BI HDL uptake: 7; GAA850 FXN act: 6; SR-BI DiI-HDL act: -7; AHR act: 16

Results for CCCc1nnc(SCC(=O)N2CCCC2)n1Cc1ccco1 ?
GASC-1 inh: 2; SR-BI HDL uptake: -27; GAA850 FXN act: 0; SR-BI DiI-HDL act: 27; AHR act: 2

What do the screens show for `COc1cc(/C=C2/C(=N)N3C=CSC3=NC2=O)ccc1OCCCOc1c(C)cccc1C`?
GASC-1 inh: 97; SR-BI HDL uptake: 81*; GAA850 FXN act: 4; SR-BI DiI-HDL act: -81; AHR act: 11

What do the screens show for `O=C(Nc1ccccc1-c1nc2ccccc2s1)C1=COCCO1`?
GASC-1 inh: -1; SR-BI HDL uptake: 22; GAA850 FXN act: 1; SR-BI DiI-HDL act: -22; AHR act: 93*

How did CCN(CC)CCN1CCn2c3c(c4cc(C)ccc42)CCCC31 (configuration not stated) do in these assays?
GASC-1 inh: 0; SR-BI HDL uptake: 15; GAA850 FXN act: 1; SR-BI DiI-HDL act: -15; AHR act: 15

Results for CC1CCCN(CCCNC(=O)C2CCC(CNS(=O)(=O)c3cccc4nsnc34)CC2)C1 (configuration not stated) ?
GASC-1 inh: 2; SR-BI HDL uptake: -3; GAA850 FXN act: -1; SR-BI DiI-HDL act: 3; AHR act: 0

Results for Fc1cccc(/C=N/Nc2ccc3ccccc3n2)c1 ?
GASC-1 inh: -5; SR-BI HDL uptake: 13; GAA850 FXN act: 3; SR-BI DiI-HDL act: -13; AHR act: 16

What do the screens show for `Oc1ccc(F)cc1-c1cc(-c2ccc3c(c2)OCCO3)n[nH]1`?
GASC-1 inh: -6; SR-BI HDL uptake: 79*; GAA850 FXN act: 5; SR-BI DiI-HDL act: -79; AHR act: 9

What do the screens show for `Cc1cc(C)c(S(=O)(=O)NC(CC(=O)O)c2cccc([N+](=O)[O-])c2)c(C)c1` (configuration not stated)?
GASC-1 inh: -17; SR-BI HDL uptake: -6; GAA850 FXN act: 2; SR-BI DiI-HDL act: 6; AHR act: 1

What do the screens show for `Cc1ccc2nc(-c3ccc(SCC(=O)Nc4nc(C)cs4)nc3)[nH]c2c1`?
GASC-1 inh: 5; SR-BI HDL uptake: 15; GAA850 FXN act: 1; SR-BI DiI-HDL act: -15; AHR act: 67*

What do the screens show for `CN1CCN(CC(=O)Nc2sc3c(c2C(=O)Nc2ccccc2)CCCC3)CC1`?
GASC-1 inh: -6; SR-BI HDL uptake: 5; GAA850 FXN act: 1; SR-BI DiI-HDL act: -5; AHR act: 4

How did CC1(C)Oc2ccc(C(=O)NC3CCCC3)cc2N(CC(=O)N2CCOCC2)C1=O do in these assays?
GASC-1 inh: -5; SR-BI HDL uptake: -8; GAA850 FXN act: 0; SR-BI DiI-HDL act: 8; AHR act: -1

Results for CCOC(=O)c1[nH]c2ccc(OC)cc2c1NC(=S)N1CCN(c2cccc(C)c2C)CC1 ?
GASC-1 inh: -8; SR-BI HDL uptake: 73*; GAA850 FXN act: -4; SR-BI DiI-HDL act: -73; AHR act: 3

How did CN(c1cccc(NC(=O)c2ccc(Cl)c(S(=O)(=O)N3CCOCC3)c2)c1)S(C)(=O)=O do in these assays?
GASC-1 inh: -3; SR-BI HDL uptake: 21; GAA850 FXN act: -1; SR-BI DiI-HDL act: -21

Results for COCCNC(=O)C1(C)CCCN(Cc2cc(-c3ccccc3)nn2C)C1 (configuration not stated) ?
GAA850 FXN act: 0

How did COCCNc1nc(SC)nc2sc3c(c12)CCN(C)C3 do in these assays?
GASC-1 inh: 3; SR-BI HDL uptake: -9; GAA850 FXN act: 1; SR-BI DiI-HDL act: 9; AHR act: 5

How did N=c1n(CCN2CCOCC2)c2ccccc2n1CC(=O)c1ccc(Cl)c(Cl)c1 do in these assays?
GASC-1 inh: 12; SR-BI HDL uptake: 33; GAA850 FXN act: 1; SR-BI DiI-HDL act: -33; AHR act: 91*

What do the screens show for `OC1(c2cccc(F)c2)CCN(Cc2ccncc2)CC1`?
GASC-1 inh: 69*; SR-BI HDL uptake: -41; GAA850 FXN act: -2; SR-BI DiI-HDL act: 41; AHR act: 2

What do the screens show for `O=C1CCC(=O)N(O)CCCCCNC(=O)CCC(=O)N(O)CCCCNC(=O)CCC(=O)N(O)CCCCCN1`?
GASC-1 inh: inactive; SR-BI HDL uptake: -3; GAA850 FXN act: -2; SR-BI DiI-HDL act: 3; AHR act: 0

How did O=S(=O)(N[C@H](CO)c1ccccc1)c1ccc(Br)cc1F do in these assays?
SR-BI HDL uptake: 30; GAA850 FXN act: -2; SR-BI DiI-HDL act: -30

How did O=C(c1cnn(-c2cccc(F)c2)c1)c1ccccc1O do in these assays?
GASC-1 inh: -25; SR-BI HDL uptake: 4; GAA850 FXN act: -1; SR-BI DiI-HDL act: -4; AHR act: 5

What do the screens show for `C=CCN=c1scc(-c2ccc(F)cc2)n1/N=C/c1ccccn1`?
GASC-1 inh: -12; SR-BI HDL uptake: 12; GAA850 FXN act: 0; SR-BI DiI-HDL act: -12; AHR act: 48*

Results for CCCc1c(C(=O)Nc2ccc(OC)cc2)cnn1-c1ccccc1 ?
GASC-1 inh: 8; SR-BI HDL uptake: -8; GAA850 FXN act: 2; SR-BI DiI-HDL act: 8; AHR act: 73*

Results for Cc1cccc(NC(=O)NCC2CC2)c1 ?
GASC-1 inh: -3; GAA850 FXN act: 0

How did CCOC(=O)c1cnc2c(cnn2C)c1NCCCn1ccnc1 do in these assays?
GASC-1 inh: 11; SR-BI HDL uptake: -11; GAA850 FXN act: 3; SR-BI DiI-HDL act: 11; AHR act: 59*
